Our source for the Activity values is ChEMBL document CHEMBL1147788, “Design, synthesis, and preliminary biological evaluation of 2,3-dihydro-3-hydroxymethyl-1,4-benzoxazine derivatives” (2006).

Active and inactive are the calls of the source. The calls are words filed in the database; no cut-off is given here.

For test [1], the system named is A549. Kind of test: Antiproliferative activity against human A549 cell line by MTT assay. Type of test: functional, cell-based. The essentials:
(§1)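 A549 cells grown in medium with or without compound at 50–400 µM for 24 and 48 h; viability read by MTT assay and expressed as percent of vehicle (DMSO) control. Means ± SE of three independent experiments; significance tested against control.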

In test [2] the test system is HUVEC. The experiment in a line: Induction of HUVEC cell line apoptosis at 25 uM. Type of test: functional, cell-based. As to conditions: Homo sapiens. The essentials: (§2)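 HUVECs in MCDB131 with 10% fetal calf serum and […] bFGF, passages 10–20. Apoptosis induced by growth-factor deprivation. Cells cultured with or without compound at 25–200 µM for 24 and 48 h. Means ± SE of three independent experiments versus control.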

The subject of test [3] is HUVEC. The experiment in a line: Induction of HUVEC cell line apoptosis at 50 uM. The test is classed as functional, cell-based. The following applies: Homo sapiens. The method in brief: as §2
Test [4] has as its system HUVEC. The experiment in a line: Induction of HUVEC cell line apoptosis at 100 uM. As to conditions: Homo sapiens. The test is classed as functional, cell-based. The method in brief:
as §2

Test [5] deals with HUVEC. Kind of test: Induction of HUVEC cell line apoptosis at 200 uM. Type of test: functional, cell-based. The following applies: Homo sapiens. The essentials: as §2
For test [6], the system named is A549. The experiment in a line: Decrease in viability of human A549 cell line at 200 uM after 48 hrs relative to control by MTT assay. The test is classed as functional. The method in brief:
as §1

Test [7] deals with A549. Kind of test: Decrease in viability of human A549 cell line at 400 uM after 24 hrs relative to control by MTT assay. Type of test: functional. The method in brief:
as §1

Test [8] deals with A549. Kind of test: Decrease in viability of human A549 cell line at 400 uM after 48 hrs relative to control by MTT assay. Type of test: functional. The essentials: as §1
The subject of test [9] is A549. The experiment in a line: Decrease in viability of human A549 cell line at 200 uM after 24 hrs relative to control by MTT assay. The test is classed as functional, cell-based. The method in brief:
as §1

Test [10] deals with A549. Kind of test: Antiproliferative activity against human A549 cell line at 400 uM after 24 hrs by MTT assay. Type of test: functional, cell-based. The essentials: as §1
In test [11] the test system is A549. Kind of test: Antiproliferative activity against human A549 cell line at 400 uM after 48 hrs by MTT assay. Type of test: functional, cell-based. The method in brief:
as §1

In test [12] the test system is A549. The experiment in a line: Decrease in viability of human A549 cell line at 50 uM after 48 hrs relative to control by MTT assay. The test is classed as functional, cell-based. The method in brief:
as §1

Test [13] concerns A549. Kind of test: Antiproliferative activity against human A549 cell line at 200 uM after 48 hrs by MTT assay. Type of test: functional, cell-based. The method in brief:
as §1

For test [14], the system named is HUVEC. The experiment in a line: Inhibition of HUVEC cell line apoptosis at 50 uM. The following applies: Homo sapiens. The test is classed as functional, cell-based. The method in brief:
as §2

The subject of test [15] is HUVEC. The experiment in a line: Inhibition of HUVEC cell line apoptosis at 100 uM. The test is classed as functional, cell-based. The following applies: Homo sapiens. The essentials: as §2
Test [16] relates to HUVEC. The experiment in a line: Inhibition of HUVEC cell line apoptosis at 200 uM. The test is classed as functional, cell-based. The following applies: Homo sapiens. The method in brief: as §2

Turning to `Cc1ccc2c(c1)NC(CO)CO2` (stereo unspecified), in the test with A549 [1], the result was inactive. In addition, the result in the test with HUVEC [2], with HUVEC [3], with HUVEC [4] and in the test on HUVEC [5] was Active.
For `CC(C)(C)c1ccc2c(c1)NC(CO)CO2` (stereo unspecified), the figures for the Activity with A549 [6], in the test with A549 [7] and in the test with A549 [8] were 72.6%, 77.8% and 59.5%, respectively. For the same compound, the outcome with HUVEC [2], with HUVEC [3], in the test with HUVEC [4] and in the test on HUVEC [5] was Active.
In the case of `OCC1COc2c(Cl)cc(Cl)cc2N1` (stereo unspecified), the result in the test with A549 [9], with A549 [10], in the test on A549 [6], in the test with A549 [11], with A549 [12] and in the test on HUVEC [2] was Active. Moreover, the outcome in the test with HUVEC [3], in the test with HUVEC [4] and in the test with HUVEC [5] was Active.
For the compound `OCC1COc2ccccc2N1` (stereo unspecified), the result in the test with A549 [1] was inactive. For the same compound, the result in the test on HUVEC [2], in the test on HUVEC [3], in the test on HUVEC [4] and in the test on HUVEC [5] was Active.
With `OCC1COc2ccc(Cl)cc2N1` (stereo unspecified), the result with A549 [13], in the test with A549 [11], with HUVEC [2], in the test on HUVEC [3], in the test with HUVEC [4] and in the test with HUVEC [5] was Active.
With `OCC1COc2c(Cl)cccc2N1` (stereo unspecified), in the test with A549 [1], the outcome was inactive. For the same compound, the outcome with HUVEC [2], in the test with HUVEC [3], in the test on HUVEC [4] and in the test with HUVEC [5] was Active.
`Nc1ccc2c(c1)NC(CO)CO2` (stereo unspecified): the outcome in the test on A549 [1] was inactive. In addition, the result with HUVEC [14], in the test on HUVEC [15] and with HUVEC [16] was Active.
